Cardio protect – modulators protecting cardiomyocytes from myocardial damage. AID 588492. 0.63% of 360,000 active. protection from H2O2 cell death, % at 20 µM. H9c2 cardiomyocytes, H2O2 injury protection, ATPLite, 2 h;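 active means compounds giving at least 50% protection of heart cells from peroxide-induced death in the single-dose screen, raw or plate-pattern-corrected value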;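 further: 0% = DMSO wells with peroxide and 100% = DMSO wells without peroxide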
GRIN3A LBD mod – NR3A (human) ligand-binding domain modulation; NR3A LBD differential scanning fluorimetry, Tm shift; 0% = protein alone, 100% = glycine-bound protein; Tm shift relative to glycine control, % at 25 µM; 2.5% of 340,000 active;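 active means melting temperature shift of at least 10% of the positive control shift, at one fixed dose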
iPSC survival up – increases survival of single human iPS cells; hiPSC single-cell survival, ATPlite luminescence; 100% = ROCK inhibitor wells, 0% = DMSO; survival enhancement, % at 20 µM; 0.044% of 360,000 active; AID 602274; in the data active means survival enhancement above about 18%;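 further: cells exposed to compounds for 16 hours before the ATP read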
SENP1 FRET inh – inhibitors of human SENP1 SUMO protease catalytic domain; 0.21% of 360,000 active; inhibition, % at 10 µM; recombinant SENP1 catalytic domain, CyPet-SUMO1-YPet FRET cleavage; AID 624204;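 active means inhibition at least 30% at 10 µM, raw YFP signal under a set limit, fluorescence ratio 0.5 to 1.5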;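 further: 0% = enzyme with DMSO and 100% = no enzyme wells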
Target sequence (Q9P0U3 419-644 limits assumed): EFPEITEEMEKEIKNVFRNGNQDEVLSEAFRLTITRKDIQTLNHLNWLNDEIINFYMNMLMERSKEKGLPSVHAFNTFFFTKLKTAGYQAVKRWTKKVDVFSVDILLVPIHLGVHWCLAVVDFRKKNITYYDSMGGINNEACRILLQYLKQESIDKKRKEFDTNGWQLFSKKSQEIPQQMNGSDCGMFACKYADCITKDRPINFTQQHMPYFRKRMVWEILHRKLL
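System: Recombinant human SENP1 catalytic domain, His6-tagged | Incubation: Enzyme reaction for 50 min at room temperature, dark | Medium: Tris pH 8 with BME, BSA, NP40 and catalase | Also added: 25 nM SUMO1 FRET substrate | Compound: 10 µM single point, 0.5% DMSO | Measured by: FRET fluorescence in CFP and YFP emission channels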
FAS-TE inh – inhibitors of human fatty acid synthase thioesterase domain | AID 602261 | recombinant FAS-TE, OMFH fluorogenic substrate, fluorescence endpoint | 0.67% of 360,000 active | inhibition, % at 15 µM | P49327;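 active means compounds whose normalised, plate-corrected inhibition of enzyme fluorescence in the single-dose primary screen is 50% or more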;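 further: 0% = DMSO with enzyme and 100% = substrate without enzyme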
Arr AP2 block – inhibitors of human beta-arrestin and AP2 interaction. AID 504490. inhibition, % at 10 µM. FITC-arrestin peptide / GST-AP2 beads, flow cytometry; AP2 beta2 appendage carries R879A mutation. 0.31% of 340,000 active;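 active means inhibition above a set limit, near 3 SD of compounds lacking own fluorescence, cut at about 54% in these data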;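 further: plate controls were DMSO wells for no effect and 5 µM unlabelled arrestin peptide for full effect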
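Assay system: GST-AP2 R879A bound to glutathione beads, E. coli-expressed; Medium: PBS with 0.05% Tween 20 and 0.1% BSA; Also added: fluorescein-tagged arrestin peptide at 50 nM final; Timing: 12 min plus 1 h, RT; Measured by: flow cytometry, FL1 (488/535 nm); Evaluation: percent drop in bead-associated FITC signal.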
* = called active by the depositor; nt = not tested or not shown. This is a sample that favours compounds with a hit; in the whole collection about 4% have one here.

SMILES	Cardio protect	GRIN3A LBD mod	iPSC survival up	SENP1 FRET inh	FAS-TE inh	Arr AP2 block
COc1ccccc1N1N=C(c2ccc([N+](=O)[O-])cc2)CC1c1ccccc1 (configuration not stated)	-3	4	1	90	27	-28
O=C1NC(c2ccccc2)(C(F)(F)F)C(=O)N1Cc1cccnc1 (configuration not stated)	-1	20*	-1	1	-9	-7
CCCS(=O)(=O)NC(=O)C1(C)CCCN(C(=O)c2ccccc2C(F)(F)F)C1 (configuration not stated)	-7	nt	-1	0	-6	nt
COc1ccc(C(=O)/C=C/c2ccc(O)cc2)c(O)c1C/C=C(\C)CCC=C(C)C	-9	30*	0	14	28	24
O=C(COC(=O)CCC1CCCC1)Nc1nc2c(F)c(F)c(F)cc2s1	-6	22*	-2	-29	15	-4
O=C(CSc1ccccc1)Nc1ccc2sccc2c1	-5	17*	0	1	10	-16
CCCCOC(=O)c1ccc(NC(C)=O)cc1	-2	7	-2	-2	0	10
O=C(Nc1ncnc2c1C(c1ccccc1)c1c(ccc3ccccc13)O2)c1ccccc1 (configuration not stated)	14	-25	-1	-2	96*	-2
C[C@H](CO)N1C[C@H](C)[C@@H](CN(C)CC2CCOCC2)Oc2cc(C#Cc3ccccc3F)ccc2S1(=O)=O	25	nt	3	-8	23	nt
CCOC(=O)C1CCN(C(=O)COC(=O)CN(C)S(=O)(=O)c2ccc(NC(C)=O)cc2)CC1	8	10*	1	2	-4	-18
COc1ccc(NS(=O)(=O)c2cccc(C(=O)N3CCCC(C)C3)c2)cc1 (configuration not stated)	-4	-1	0	0	-2	17
C=C1C(=O)C=C2CN(C(=O)c3ccccc3)[C@@](Cc3ccc(F)cc3)(C(=O)OC)[C@@H]12	-13	12*	1	-5	-2	36
O=C(Nc1ccc(O)cc1)c1ccc2c(c1)C(=O)N(Cc1ccccc1)C2=O	4	-2	0	2	-20	18
CCN(CC)c1ccc(/C=N/NC(=O)c2cc3ccccc3[nH]2)cc1	-5	14*	0	-30	14	31
CN(Cc1ccccc1)c1nccn2ccnc12	-6	nt	5	-1	-8	nt
Fc1ccc(-n2cc(-c3ccccc3)c3c(=S)nc[nH]c32)cc1	85*	-8	1	2	16	1
COC(=O)c1ccc(Cn2cnc3c(Cl)ncnc32)cc1	24	0	0	1	-10	33
O=S(=O)(c1cccc2cnccc12)N1CCCNCC1	2	-1	58*	-5	-2	-16
CCOc1ccc(N2C(=O)Nc3ccc(Br)cc3C2(O)C(=O)NCCCN(C)C)cc1 (configuration not stated)	9	12*	-1	0	-4	8
COC(=O)C1(C(=O)OC)C[C@H](c2ccc(OC)cc2)N(Cc2ccccc2OC)[C@@H]1c1cccs1	nt	nt	nt	1	nt	nt
C=C(C)C(=O)Oc1ccc(N=Nc2ccc(C)cc2)ccc1=O	26	-6	-2	34*	2	nt
C/C(=N\Nc1nc2ccccc2nc1C)c1ccccc1O	7	2	0	-1	1	3
CCn1ncc2c1C(=O)NC1c3ccccc3C(=O)N21 (configuration not stated)	59*	1	-2	4	-4	-10
COc1ccccc1-c1csc(C(C)(O)c2ccccc2)n1 (configuration not stated)	-8	nt	-1	-1	13	nt
Cc1cnc(C)c(Nc2nc(C(N)c3ccccc3)cs2)n1 (configuration not stated)	7	nt	3	-5	-9	nt
SMILES	Cardio protect	GRIN3A LBD mod	iPSC survival up	SENP1 FRET inh	FAS-TE inh	Arr AP2 block
COc1cccc2c(SCC(=O)N/N=C/c3ccc(O)cc3O)cc(C)nc12	81*	26*	3	-5	-2	38
COc1cc(S(=O)(=O)Nc2ccc(C)cc2)ccc1N=Cc1c(C)c(C#N)c(=O)n(C)c1O	-6	2	-1	-26	-2	-1
Oc1ccc(-c2nnc(Nc3cccc(O)c3)c3ccccc23)cc1	11	13*	0	-1	-3	-19
CCCC(=O)Nc1nc2ccc(OCC)cc2s1	-17	4	-1	-2	-9	0
COC(=O)c1ccc(COC(=O)c2ccc(N(C)C)cc2)cc1	-4	2	2	2	30	2
C/C(=N\OC(=O)c1cccc(C(F)(F)F)c1)c1sc(-c2ccccc2)nc1C	4	2	0	-1	17	14
Nc1cnnc(N/N=C\c2ccccc2)c1Cl	-10	0	-1	1	-5	-9
O=C(OCC(=O)N1CCc2ccccc21)c1n[nH]c(=O)c2ccccc12	73*	4	0	-1	1	11
COc1ccc(C(=O)Nc2ccc(S(=O)(=O)N3CCOCC3)cc2)cc1	-1	27*	0	1	-2	0
COc1ccc(OC)c(NC(=O)C23CCC(C)(C(=O)C2)C3(C)C)c1 (configuration not stated)	8	11*	-1	3	-5	-9
COc1cc(OC)cc(-c2noc(-c3csc([C@@H]4C[C@H](O)[C@@H](CO)O4)n3)n2)c1	0	nt	-3	2	-4	nt
CC1CCN(CCOc2cccc(Br)c2)CC1	4	11*	0	3	-7	22
CCCc1c(C(=O)N/N=C/c2ccc3c(c2)OCO3)nnn1-c1nonc1N	-5	nt	-2	1	-6	nt
CN[C@@H](CO)C(=O)NC[C@H]1O[C@@H](n2cnc3c(N)ncnc32)[C@H](O)[C@@H]1O	6	nt	-3	1	-11	nt
CSc1ccc(C(O)c2ncc(-c3ccc(F)cc3)[nH]2)cc1 (configuration not stated)	-15	nt	-1	-1	3	nt
CCn1c(SCC(N)=O)nnc1-c1ccc(OC)c(OC)c1	1	13*	-1	-2	-6	0
COc1ccc([C@H]2CC(=O)C[C@@H](CCn3cc(-c4ccncc4)nn3)O2)cc1	nt	nt	0	2	-3	nt
CSc1ccc(/C=N/NC(=O)c2ccc(O)cc2)cc1	-21	26*	-2	-6	-8	-14
